A short description of experiment [1]: Antiproliferative activity against human WM266.4 cells after 5 days by SRB assay. The note with it: WM 266-4, 120 h. A general note: In SRB staining, fixed cells bind dye roughly in proportion to their protein.
A short description of experiment [2]: Antiproliferative activity against human WM1361 cells after 5 days by SRB assay. The note with it: WM1361, 120 h.
The target in experiment [3] is T1, Serine/threonine-protein kinase B-raf (Homo sapiens, UniProt P15056, V600E). The experiment is described as follows: Inhibition of BRAF V600E mutant-mediated ERK phosphorylation in human WM266.4 cells. The class given is cell-based.
T1 sequence (P15056 2-766 V600E limits assumed): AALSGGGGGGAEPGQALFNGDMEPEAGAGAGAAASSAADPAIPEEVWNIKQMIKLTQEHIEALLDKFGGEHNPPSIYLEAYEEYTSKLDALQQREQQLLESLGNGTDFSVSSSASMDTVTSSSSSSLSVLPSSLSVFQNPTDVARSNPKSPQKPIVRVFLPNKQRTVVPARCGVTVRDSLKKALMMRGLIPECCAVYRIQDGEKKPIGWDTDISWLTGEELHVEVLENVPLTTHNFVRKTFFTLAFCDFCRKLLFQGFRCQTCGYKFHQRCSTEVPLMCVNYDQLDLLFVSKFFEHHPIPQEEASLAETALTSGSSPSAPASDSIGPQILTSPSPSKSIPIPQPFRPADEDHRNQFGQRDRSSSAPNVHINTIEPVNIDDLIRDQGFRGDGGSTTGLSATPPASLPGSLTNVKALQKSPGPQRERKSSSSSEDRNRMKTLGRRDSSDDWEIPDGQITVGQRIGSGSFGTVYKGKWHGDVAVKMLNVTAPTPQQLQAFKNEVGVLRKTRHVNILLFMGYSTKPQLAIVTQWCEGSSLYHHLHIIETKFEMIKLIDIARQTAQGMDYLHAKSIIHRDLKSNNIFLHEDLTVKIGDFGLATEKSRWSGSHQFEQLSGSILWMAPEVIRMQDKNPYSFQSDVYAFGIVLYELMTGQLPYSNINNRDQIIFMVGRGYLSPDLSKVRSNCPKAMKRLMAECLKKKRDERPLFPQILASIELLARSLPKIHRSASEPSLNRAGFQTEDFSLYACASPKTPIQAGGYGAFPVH
Experiment [4] in a line: Antiproliferative activity against human WM266.4 cells after 6 days by SRB assay. The class given is functional. The conditions noted are these: WM 266-4, 144 h. The gist of the method: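 SRB cell proliferation assay on WM266.4 melanoma cells, which carry mutant BRAF. Growth inhibition is reported as GI50.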
Experiment [5] has as its target T1, Serine/threonine-protein kinase B-raf. As to the kind of experiment: Inhibition of human BRAF V600E mutant expressed in Sf9 cells.

Each structure is given as a SMILES string.

Broadly, the GI50 is the concentration at which growth is held to half of that of the control. Low values mean greater sensitivity of the cells, high ones lower sensitivity of the cells. By IC50 is commonly meant the concentration needed to halve the response being measured. Lower therefore signals higher potency.

Regarding `CNC(=O)c1cc(Oc2ccc(NC(=O)Nc3ccc(Cl)c(C(F)(F)F)c3)cc2)ccn1` [SORAFENIB], the GI50 in experiment [1] was 4.93 µM; in experiment [2], 4.34 µM.
In the case of `O=C(Nc1cccc(Oc2ccnc3[nH]c(=O)[nH]c23)c1)c1ccnc(Cl)c1`, the IC50 is > 100 µM in experiment [3] and 93 µM in experiment [5]. Besides, the GI50 in experiment [4] worked out at 25 µM.
Taken in the same sequence, the figures for `O=C(Nc1cccc(Oc2ccnc3[nH]c(=O)[nH]c23)c1)Nc1ccc(Cl)c(C(F)(F)F)c1` were 10.7 µM, 0.015 µM and 4.2 µM.
Taken in the same sequence, the figures for `O=C(Nc1cccc(Oc2ccnc3[nH]c(=O)[nH]c23)c1)c1cccc(OC(F)(F)F)c1F` were 6.7 µM, 0.015 µM and 0.57 µM.

The values above are taken from ChEMBL document CHEMBL1157573, “BRAF inhibitors based on an imidazo[4,5]pyridin-2-one scaffold and a meta substituted middle ring” (J Med Chem, 2010).
